Results taken from article PMC10424151 (Molecular Therapy. Nucleic Acids, 2023).

Legend:
DNase I = biological target: T1, DNase I (Homo sapiens, UniProt P24855); test: DNase I stability assay; type: in vitro ADME; settings: for stability of peptide-bDNA complex in the presence of DNase I: 1 μM bDNA + 50 or 100 μM peptide, 10 U/mL DNase I, up to 30 min, 37 °C, 2% AGE
T1 sequence (P24855 23-282): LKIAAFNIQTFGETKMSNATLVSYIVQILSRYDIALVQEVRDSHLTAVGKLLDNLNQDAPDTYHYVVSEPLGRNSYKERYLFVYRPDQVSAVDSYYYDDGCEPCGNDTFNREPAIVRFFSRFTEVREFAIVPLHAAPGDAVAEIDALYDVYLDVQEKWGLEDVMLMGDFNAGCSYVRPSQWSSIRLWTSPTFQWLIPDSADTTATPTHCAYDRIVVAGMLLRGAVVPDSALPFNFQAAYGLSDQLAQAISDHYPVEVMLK
Summary of the method: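 Complexes of 1 µM bDNA pre-incubated with 100 µM linear peptide were exposed to 10 U/mL DNase I for 15 and 30 min. A second set used 1 µM bDNA with 50 µM linear peptide, digested for 5, 10, 20 and 30 min at 37°C. Digests were run on 2% agarose gels at 80 V for 25 min, and stability was judged from band intensity.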

[1] = Dynamic light-scattering measurement of hydrodynamic radius; type: physicochemical; settings: DLS, 100 μM peptide + 1 μM bDNA, 1 h incubation, 25 °C
Summary of the method: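 bDNA was dissolved in self-assembly buffer, pH 7.4, and filtered through 0.22 µm. Linear peptide (100 µM) was incubated with 1 µM bDNA for 1 h, with peptide alone as control. DLS was read at 658 nm with a 175° scattering angle at 25°C, averaging triplicate readings. Rh came from autocorrelation analysis via the translational diffusion coefficient and the Stokes-Einstein relation.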

Alexa 488 bDNA = test: Absorbance; type: binding; settings: 1 μM Alexa 488 bDNA, peptide/bDNA 0:1 to 100:1, 1 h, 25 °C, 495 nm
Summary of the method: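 Alexa 488-labelled bDNA (1 μM) incubated 1 h at 25 °C with linear test peptide at peptide/bDNA molar ratios 0:1 to 100:1. UV-vis absorbance spectra recorded over 450–550 nm. Hypochromicity expressed as ΔOD_r = (OD0 − OD)/OD0, where OD0 is free labelled bDNA and OD is the bDNA–peptide complex, then plotted against molar ratio.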

HCT-116 cells = test: Cellular uptake of Alexa 488-labeled bDNA by FACS; type: cell-based; settings: HCT-116, 75 nM Alexa 488-labeled bDNA + 25 μM peptide, overnight
Summary of the method: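 HCT-116 cells (2×10^5 per well) seeded overnight in serum-free DMEM, then washed twice with PBS. Alexa 488-bDNA (75 nM) premixed with test peptide (25 μM) in DMEM about 30 min at room temperature, added to cells and left overnight at 37 °C. Cells detached with 0.25% trypsin/0.53 mM EDTA (5 min, 37 °C), pelleted at 700 × g for 5 min, washed twice, resuspended in PBS and analysed by flow cytometry.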

bDNAaso [2] = test: CD titration of bDNAaso with linear peptides; type: binding; settings: 1 μM bDNA, 5 to 100 μM peptide, 25 °C (Figures 4G and S13G)
[3] = Release of bDNA from peptide complexes; type: in vitro ADME; settings: 1 μM bDNAaso + 100 μM W4R4 in serum-free DMEM, 1% SDS, 30 min, 2% agarose gel
Summary of the method: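 Gel-shift release: 1 μM bDNAaso was complexed with 100 μM test peptide in 20 μL serum-free DMEM for 1 h at room temperature. The complex was exposed to 1% SDS for 30 min, then run on 2% agarose for 25 min at constant 80 V and the gel imaged.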

bDNAaso [4] = test: Isothermal titration calorimetry of linear peptides with bDNA; type: binding; settings: 25 °C, 1 μM bDNA titrated with 100 μM peptide, 1× TEAM buffer pH 7.4
[5] = Zeta potential measurement; type: physicochemical; settings: 1 μM bDNA + 100 μM peptide, 1 h, 25 °C
Summary of the method: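 bDNA (1 μM) incubated 1 h with 100 μM linear test peptide. bDNA alone and peptide alone at the same concentrations incubated 1 h at 25 °C as controls. Zeta potential […] by the Smoluchowski approximation. Values are the mean of triplicate readings.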

Substance | stability of peptide-bDNA complex in the presence of DNase I (DNase I) | change of hydrodynamic radii of the peptide in the presence of bDNAs [1] | change in absorbance of Alexa 488 bDNA with increasing molar ratio of peptide (Alexa 488 bDNA) | cellular internalization relative to W3R3 (FACS) (HCT-116 cells) | CD peak intensities of bDNA in peptide-bDNA complex (bDNAaso [2]) | effect of SDS on the W4R4-bDNAaso complex [3] | binding affinity to bDNAaso relative to other peptide-bound bDNAs (ITC) (bDNAaso [4]) | zeta potential of bDNA in the presence of the peptide [5] | protection of peptide-bound bDNAs against nuclease degradation (DNase I; peptide-bound bDNAs, Figures S19 and S20)
Ac-WWWGGGRRR-Am [W3R3] | retained the stability | moderate increase |  |  |  |  |  |  | 
Ac-WWWGGHHHH-Am [W3H4] |  | moderate increase |  |  |  |  |  |  | 
Ac-WWWWGGRRRR-Am [W4R4] | retained the stability | increased significantly | significant decline in absorbance | 1.7 fold | flattened to the baseline | triggered the release | about nine times higher | positive zeta potential | 
Ac-WWWWGGHHHH-Am [W4H4] | degraded close to the control | increased significantly | no significant alteration in absorbance |  |  |  |  |  | 20%
